Data published in ChEMBL document CHEMBL4513216, “Probing the Open Global Health Chemical Diversity Library for Multistage-Active Starting Points for Next-Generation Antimalarials” (ACS Infect Dis, 2020).

Test: Toxicity liver stage against HepG2, at 10uM
Assay type: cell-based
Design: test concentration 10 uM, cell line HepG2-A16-CD81EGFP
Settings: human, HepG2-A16-CD81EGFP cells; read-out: INHIBITION
Summary of the method: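 Uninfected HepG2-A16-CD81EGFP cells, 3 × 10^3 per well, 1536-well, plated on prespotted compound at 10 μM final, parasite-free screening media added to match infected plates; puromycin 10 μM positive, DMSO 0.5% negative; run in parallel with 48 h PbLuc assay at 37 °C, 5% CO2; viability by CellTiter-Glo luminescence, normalized to controls.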

Cc1ccc(OCc2cccc(C(=O)N(C)C(C)CC#N)c2)cn1 (stereo not given)
cytotoxicity at 10 µM: 6.36%

CCOC(=O)C1CCN(C(=O)c2cc(Br)ccc2-n2cnnn2)CC1
cytotoxicity at 10 µM: -2.41%

CCOC(=O)C1CCN(Cc2csc(-c3ccc(C)o3)n2)CC1
cytotoxicity at 10 µM: -11.4%

Cc1ccc(N2CCCC(N3CCC(CO)CC3)C2=O)cc1 (stereo not given)
cytotoxicity at 10 µM: 0.473%

CC(=O)c1cccc(OCc2cc(C(=O)N3CCCCO3)n[nH]2)c1
cytotoxicity at 10 µM: 2.19%

CCc1nc(N2CCC3(CCC(=O)N(Cc4ccncc4)C3)CC2)no1
cytotoxicity at 10 µM: 7.1%

Cn1nc(-c2ccccc2)cc1[C@H]1CN2CC[C@H]1C[C@@H]2CNS(C)(=O)=O
cytotoxicity at 10 µM: 1.82%

COc1ccccc1N1CCC(CNC(=O)CN2CSCC2=O)C1 (stereo not given)
cytotoxicity at 10 µM: -1.33%

Cc1ccc(CN2C[C@@H]3COC[C@H](NS(C)(=O)=O)[C@@H]3C2)s1
cytotoxicity at 10 µM: 0.354%

CN(C)CCCn1ccnc1C1CCN(c2cccc(C(=O)O)n2)CC1
cytotoxicity at 10 µM: 6.87%

O=C(CCc1nc2cccnc2[nH]1)NCc1cccnc1
cytotoxicity at 10 µM: 7.72%

COc1ccc(CNC[C@H]2COCc3nc4cccnc4n32)cn1
cytotoxicity at 10 µM: -0.772%

CN(C)CCOCC1CN(Cc2ccsc2)Cc2ccnn2C1 (stereo not given)
cytotoxicity at 10 µM: 3.01%

CN(C)C[C@H]1C[C@@H]2CN(Cc3ccoc3)C[C@@H]2O1
cytotoxicity at 10 µM: 4.85%

Cc1cnn(C2CCCN(C(=O)c3cc(-c4ccccc4C)n[nH]3)C2)c1 (stereo not given)
cytotoxicity at 10 µM: -9.66%

CCc1nc(C2CCCN2C(=O)CCn2cncn2)no1 (stereo not given)
cytotoxicity at 10 µM: -5.63%

CCOCCn1nc(C)cc1C(=O)N1CCC2(CC1)[C@H](O)C[C@@H]2OCC
cytotoxicity at 10 µM: 4.35%

Clc1cccc(N2CCC(NCc3cc[nH]n3)C2)c1 (stereo not given)
cytotoxicity at 10 µM: 4.01%

CCC(C)(C)NC(=O)COC(=O)c1cc(C)ccc1NC(=O)N(C)C
cytotoxicity at 10 µM: 1.12%

Fc1cc(CCNc2ccc3nccn3n2)c2c(c1)COCO2
cytotoxicity at 10 µM: 17.2%

COc1ccc2c(c1)NC(=O)C2OC(=O)CC(C)(C)C (stereo not given)
cytotoxicity at 10 µM: 2.41%

CCOCc1nn(C)c2c1CN(CCO)CC2
cytotoxicity at 10 µM: -103%

Cc1cc(C)cc(CN2CCN(Cc3ccc4nonc4c3)CC2=O)c1
cytotoxicity at 10 µM: 0.403%

CCOC(=O)[C@]12CCCN(Cc3nccs3)C[C@H]1CN(C(C)C)C2
cytotoxicity at 10 µM: -8.81%

CC1CCC(C(=O)N2CCC(n3cc(C4(O)CCCC4)nn3)CC2)CC1 (stereo not given)
cytotoxicity at 10 µM: 9.08%

CC1(C)Oc2ccc(NC(=O)c3ccc(=O)[nH]n3)cc2O1
cytotoxicity at 10 µM: 10.1%

O=c1n(CCNCc2ccc3ccccc3c2)nc2ccccn12
cytotoxicity at 10 µM: 18.6%

Cc1nn(C)c(N2CCOCC2)c1CNC(c1cccs1)C(C)C (stereo not given)
cytotoxicity at 10 µM: -2.53%

COCCn1ccc2c(C(=O)NCC3CCCO3)cccc21 (stereo not given)
cytotoxicity at 10 µM: 1.53%

Cc1cccc(CNC[C@H]2Cn3ccnc3CO2)n1
cytotoxicity at 10 µM: 3.15%

CC(=O)c1cccc(NC(=O)N(CCO)C2CCc3ccccc32)c1 (stereo not given)
cytotoxicity at 10 µM: -3.01%

Cc1nc(C)n(CC2CCCCN2CC(=O)Nc2c(C)n[nH]c2C)n1 (stereo not given)
cytotoxicity at 10 µM: -12.7%

CN1CCN(c2ccc(F)cc2NC(=O)NCCn2ccnc2)CC1
cytotoxicity at 10 µM: 1.69%

CN(C)c1ncnc2c1CCN(S(=O)(=O)c1ccccc1C(F)(F)F)C2
cytotoxicity at 10 µM: 21.3%

COc1ccc(NC(=O)N2CCCC2c2ccco2)c(OC)c1 (stereo not given)
cytotoxicity at 10 µM: 10.8%

CCn1ccnc1CNCC(c1ccc(C)s1)N1CCOCC1 (stereo not given)
cytotoxicity at 10 µM: 6.41%

COCCn1cc(C(=O)N2CCCC2c2ccncc2)c2ccccc21 (stereo not given)
cytotoxicity at 10 µM: 10.7%

Cc1cnn(CCNCc2ccccc2OCc2ccncc2)c1
cytotoxicity at 10 µM: -16.1%

Cc1cc(N)nc(C2(C)CCCN2C(=O)Cc2ccc(F)cc2)n1 (stereo not given)
cytotoxicity at 10 µM: -27.5%

CC(C)CNC1(Cc2cc(-c3ccccc3)on2)COC1
cytotoxicity at 10 µM: 1.74%

CC(C)n1cnnc1CN(C)C(=O)C1CCCN(CC(N)=O)C1 (stereo not given)
cytotoxicity at 10 µM: 1.05%

CC(C)c1nc(-c2cc(C(=O)O)c3ccccn23)cs1
cytotoxicity at 10 µM: 7.43%

N#CC(NC(=O)CC(F)(F)F)c1ccsc1 (stereo not given)
cytotoxicity at 10 µM: 7.61%

Cc1ccc(C(=O)NCCN2CCOCC2)cc1N(C)S(C)(=O)=O
cytotoxicity at 10 µM: 15.1%

Cc1occc1C(=O)Nc1ccc(C(=O)NC[C@H]2CCCN2)cc1
cytotoxicity at 10 µM: -10.6%

CS(=O)(=O)NCc1cnc2n1CCN(Cc1ccco1)CC2
cytotoxicity at 10 µM: -4.31%

Cc1nc(CN2C[C@@H]3CN(C(=O)C4CC4)C[C@@H]3C2=O)cs1
cytotoxicity at 10 µM: 4.19%

COc1ccc(/C=C/CN2CCC3(CC2)CN(C)C(=O)O3)cc1
cytotoxicity at 10 µM: -2.11%

CNC(=O)c1cn[nH]c1C1CCN(Cc2ccccc2OC)C1 (stereo not given)
cytotoxicity at 10 µM: 7.16%

COCC(=O)N1C[C@@H](OCc2cccnc2)[C@H]2OCCC[C@@H]21
cytotoxicity at 10 µM: 2.53%

COCc1cn(C2CCN(C(=O)c3ccc(F)c(C)c3)CC2)nn1
cytotoxicity at 10 µM: -0.723%

Cc1cnc(N(C)Cc2cnc3ccccc3n2)nc1N(C)C
cytotoxicity at 10 µM: 6.7%

Cc1nc(CN(C)C)cc(N2CCCC(COc3ccc(F)cc3)C2)n1 (stereo not given)
cytotoxicity at 10 µM: -7.4%

CC1CN(CC(=O)Nc2cccnc2)CCN1c1nccs1 (stereo not given)
cytotoxicity at 10 µM: -3.59%

O=C(C1CC=CC1)N1CCC2(CCN(Cc3cccc(F)c3)CC2)C1
cytotoxicity at 10 µM: -4.48%
